Experiments:
[1] = Cytotoxicity against cisplatin-resistant human C13 cells at 750 uM after 72 hrs by crystal violet dye assay; format: functional
How it was run: (§1)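 2008 ovarian carcinoma cells or the cisplatin-resistant C13* subline, grown in RPMI 1640 with 10% heat-inactivated FBS and gentamycin, 5% CO2, 37 °C, mycoplasma-negative. Seeded 4 × 10^4 cells/well, exposed 24 h later to compound for 3 days. Crystal violet stain solubilized in acidic isopropanol, absorbance read at 540 nm versus untreated controls. IC50 taken from dose–response curves. Mean of three experiments run in duplicate.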

[2] = test system: 2008; test: Cytotoxicity against cisplatin-sensitive human 2008 cells after 72 hrs by crystal violet dye assay; format: functional, cell-based; conditions: Homo sapiens, 2008, 72 h; how it was run: as §1
[3] = test system: 2008; test: Cytotoxicity against cisplatin-sensitive human 2008 cells at 750 uM after 72 hrs by crystal violet dye assay; format: functional; how it was run: as §1
[4] = Cytotoxicity against african green monkey Vero cells assessed as cell survival at 750 uM after 72 hrs by crystal violet dye assay; format: cell-based; conditions: chlorocebus sabaeus, read-out: Activity
How it was run: (§2)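 Vero cells (African green monkey kidney) grown in MEM with 10% heat-inactivated fetal calf serum, penicillin G and streptomycin, 5% CO2, 37 °C. Seeded 4 × 10^4 cells/well, exposed 24 h later to compound for 3 days. Methanol-fixed, crystal violet-stained, dye solubilized in acidic isopropanol, absorbance read at 540 nm. Cytotoxicity is calculated against untreated controls. Mean of three experiments run in duplicate.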

[5] = test system: 2008; test: Resistant factor, ratio of IC50 for cisplatin-resistant human C13 cells to IC50 for cisplatin-sensitive human 2008 cells; format: functional
How it was run: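 RF^I is the IC50 in C13* cells divided by the IC50 in parental 2008 cells. Both IC50s come from a 3-day crystal violet dose–response assay, read at 540 nm.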

[6] = Cytotoxicity against cisplatin-resistant human C13 cells after 72 hrs by crystal violet dye assay; format: functional, cell-based; conditions: C13, 72 h; how it was run: as §1
[7] = Cytotoxicity against african green monkey Vero cells assessed as inhibition of growth at 750 uM after 72 hrs by crystal violet dye assay; format: cell-based; conditions: chlorocebus sabaeus, read-out: Activity; how it was run: as §2
[8] = test system: Vero; test: Cytotoxicity against african green monkey Vero cells after 72 hrs by crystal violet dye assay; format: cell-based; conditions: Chlorocebus sabaeus; how it was run: as §2
[9] = test system: Vero; test: Resistance factor, ratio of IC50 for african green monkey Vero cells to IC50 for cisplatin-resistant human C13 cells
How it was run: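 RF^II is the IC50 in Vero cells divided by the IC50 in C13* cells. Each IC50 comes from a 3-day crystal violet dose–response assay, read at 540 nm.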

[10] = test system: Vero; test: Cytotoxicity against african green monkey Vero cells at 10 uM after 72 hrs by crystal violet dye assay; format: cell-based; conditions: chlorocebus sabaeus; how it was run: as §2
[11] = Cytotoxicity against cisplatin-resistant human C13 cells at 10 uM after 72 hrs by crystal violet dye assay; format: functional; how it was run: as §1
[12] = test system: Vero; test: Cytotoxicity against african green monkey Vero cells at 5 uM after 72 hrs by crystal violet dye assay; format: cell-based; conditions: chlorocebus sabaeus; how it was run: as §2
[13] = test system: 2008; test: Cytotoxicity against cisplatin-sensitive human 2008 cells at 10 uM after 72 hrs by crystal violet dye assay; format: functional; how it was run: as §1

Compound | Activity [1] | IC50 [2] | Activity [3] | viability at 72 h, 750 µM [4] | Ratio IC50 [5] | IC50 [6] | inhibition at 72 h, 750 µM [7] | IC50 [8] | Ratio IC50 [9] | Activity [10] | Activity [11] | Activity [12] | Activity [13]
O=C(/C=C/c1ccc(O[C@@H]2O[C@H](CO)[C@@H](O)[C@H](O)[C@H]2O)c(O)c1)CC(=O)/C=C/c1ccc(O[C@@H]2O[C@H](CO)[C@@H](O)[C@H](O)[C@H]2O)c(O)c1 | 15% | 480 µM | 70% | 80% | >2 | – | – | – | – | – | – | – | –
COc1cc(/C=C/C(=O)CC(=O)/C=C/c2ccc(O[C@@H]3O[C@H](CO)[C@@H](O)[C@H](O)[C@H]3O)c(OC)c2)ccc1O[C@@H]1O[C@H](CO)[C@@H](O)[C@H](O)[C@H]1O | – | 220 µM | – | – | 3.8 | 840 µM | 20% | – | – | – | – | – | –
O=C(/C=C/c1ccc(O[C@@H]2O[C@H](CO)[C@@H](O)[C@H](O)[C@H]2O)cc1)CC(=O)/C=C/c1ccc(O[C@@H]2O[C@H](CO)[C@@H](O)[C@H](O)[C@H]2O)cc1 | – | 22 µM | – | – | 3.8 | 83 µM | – | 330 µM | 3.97 | – | – | – | –
COc1cc(/C=C/C(=O)CC(=O)/C=C/c2ccc(O)c(OC)c2)ccc1O [CURCUMIN] | – | 5 µM | – | – | 3.4 | 17 µM | – | 22 µM | 1.3 | 25% | 45% | 10% | 90%

Source: ChEMBL document CHEMBL1153447, “Synthesis, cytotoxic and combined cDDP activity of new stable curcumin derivatives” (Bioorg Med Chem, 2009)
